PG9 Ab binder = PG9 antibody binding by small molecule. TR-FRET gp120-PG9 antibody binding. inhibition, % at 6.7 µM. 360,000 compounds, 0.43% hits; in the data active means inhibition above about 8.5%
Rev-erbA mod = modulators of human Rev-erb alpha DNA binding; P20393; Rev-erbα–FITC-DNA binding, fluorescence polarization, 90 min; activity, % at 10 µM; 370,000 compounds, 0.79% hits; AID 1259318;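 active means activity above about 14%, limit read from the data; passing the limit was not always enough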;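 further: 0% = DMSO wells with 35 nM protein and 100% = DMSO wells with 750 nM protein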
Target sequence (P20393 whole entry, looked up): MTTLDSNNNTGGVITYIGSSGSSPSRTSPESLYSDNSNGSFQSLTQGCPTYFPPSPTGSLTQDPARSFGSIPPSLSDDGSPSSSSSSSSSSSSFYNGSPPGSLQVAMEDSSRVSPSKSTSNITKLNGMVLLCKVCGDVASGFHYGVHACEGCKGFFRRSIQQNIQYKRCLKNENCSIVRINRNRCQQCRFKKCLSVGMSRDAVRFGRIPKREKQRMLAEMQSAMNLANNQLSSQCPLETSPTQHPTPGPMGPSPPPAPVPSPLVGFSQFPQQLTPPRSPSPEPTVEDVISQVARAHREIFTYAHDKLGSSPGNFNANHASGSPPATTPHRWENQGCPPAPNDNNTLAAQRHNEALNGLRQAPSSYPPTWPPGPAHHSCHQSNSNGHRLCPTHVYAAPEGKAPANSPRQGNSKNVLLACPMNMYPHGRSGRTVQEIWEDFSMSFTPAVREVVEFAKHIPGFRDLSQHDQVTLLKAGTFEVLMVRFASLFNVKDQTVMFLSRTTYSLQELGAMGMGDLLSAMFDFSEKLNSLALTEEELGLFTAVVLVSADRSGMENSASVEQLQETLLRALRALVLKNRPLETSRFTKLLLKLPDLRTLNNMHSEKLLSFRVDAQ
hiPSC survival = hiPSC single-cell survival enhancement; ATPlite luminescence; 100% = ROCK inhibitor wells, 0% = DMSO; AID 602274; 360,000 compounds, 0.044% hits; survival enhancement, % at 20 µM; in the data active means survival enhancement above about 18%;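 further: cells exposed to compounds for 16 hours before the ATP read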
beta cell repl = inducers of beta-cell replication in MIN6 cells | MIN6 cells proliferation, ATPlite luminescence, 48 h; cells starved in 0.2% serum; 100% = growth in 10% serum | proliferation, % at 10 µM | 330,000 compounds, 0.29% hits | AID 2380;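 active means compounds whose signal lies at least 3.5 SD above the mean of all wells on their plate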;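 further: 0% = DMSO-treated cells in low-serum medium and 100% = 10% serum control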
T cruzi repl = blocks replication of Trypanosoma cruzi. T. cruzi beta-gal in NIH3T3, luminescence, 90 h. inhibition, % (test concentration not listed). AID 1885. 300,000 compounds, 1.4% hits;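 active means mean inhibition across valid replicates above about 55%, limit read from the data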;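 further: signal also drops with host cell toxicity which is not excluded here; 0% = plate median of DMSO wells and 100% = zero luminescence signal; higher percent means less beta-gal luminescence so fewer parasites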
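compound dosing = single 50 nL compound addition per well in DMSO | material = NIH/3T3 host cells with β-galactosidase reporter T. cruzi | input = 5,000 host fibroblasts per well | timing = ≥90 h infection period, 3 h prior cell attachment | read-out basis = percent inhibition of parasite-derived β-gal signal | detection = GalScreen β-gal luminescence, detergent lysis, 60 min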
H9c2 TAG inh = reduces triacylglycerol accumulation in H9c2 cells. inhibition, % at 12.5 µM. Nile Red lipid (TAG) fluorescence; cells loaded with 200 µM oleic acid. 230,000 compounds, 0.66% hits;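 active means pattern-corrected inhibition of lipid staining of at least 50% with the nuclear-stain viability signal not falling by more than 50%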;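 further: 0% = DMSO wells and 100% = triacsin C control wells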
* hit, by the source's call; x = not tested or not shown. Compounds with a hit are over-represented: about 2.9% of the library has one in this group of screens.

SMILES	PG9 Ab binder	Rev-erbA mod	hiPSC survival	beta cell repl	T cruzi repl	H9c2 TAG inh
CCn1c(=N)n(CC(=O)C23CC4CC(CC(C4)C2)C3)c2ccccc21	1.5	3.5	-3.0	-3.0	57.6*	0.6
O=C(Nc1ccc(Cl)cc1)c1nc[nH]c1C(=O)Nc1ccccc1F	0.1	2.5	-0.8	x	x	9.9
C=CCn1c(SCc2ccccc2Cl)nnc1-c1sc2nc(C)cc(C)c2c1N	5.8	-2.8	-0.5	-2.7	62.8*	10.2
Cc1ccc(CSCC(=O)N2CCN(c3ccc(F)cc3)CC2)cc1	-2.3	-4.7	-0.6	-1.5	56.7*	x
O=C(c1ccco1)N1CCN(c2nc3ccsc3c(=O)s2)CC1	-1.7	1.4	3.0	-1.5	-5.7	-16.8
COc1ccccc1-n1c(SCC(=O)O)nc2c(sc(=S)n2-c2ccc(Cl)c(C)c2)c1=O	-1.0	-7.9	0.4	-3.6	4.1	x
O=C(C1CCCCC1)N(CCN1CCCC1)c1nc2ccccc2s1	-0.6	-2.3	1.1	-2.0	57.3*	x
Cc1cc(C)c2c(N)c(-c3nnc(SCc4ccc(Cl)cc4)n3C)sc2n1	-0.8	-7.2	-0.4	-0.9	11.9	12.9
O=C(CCNC(=O)C1CCN(S(=O)(=O)c2ccccc2)CC1)NCc1ccc(Cl)cc1	-0.3	-3.9	-0.2	3.7	9.6	x
CCN(c1ccccc1)S(=O)(=O)c1ccc(C(=O)N2CCN(c3ccccc3F)CC2)cc1	-0.1	-1.1	3.0	x	x	-5.2
Cc1ccc(N/C=C2/Sc3ccccc3NC2=O)cc1	-7.1	1.2	-3.7	-0.2	58.9*	x
C[C@]12C[C@H](O)[C@H]3[C@@H](CCC4=CC(=O)CC[C@@]43C)[C@@H]1CC[C@@H]2C(=O)CO	0.6	-5.3	3.9	-2.3	12.3	20.0
O=C1NC(Cc2ccc(O)cc2)c2nc3ccc(Cl)cc3c(=O)n2-c2cc(Cl)ccc21 (centres undefined)	-1.2	-3.7	x	-1.0	x	x
N#Cc1cc2ccccc2nc1SCc1ccccn1	-0.9	-4.5	-2.2	-2.8	-1.8	x
COC(=O)CNC(c1ccccc1)c1cc(Br)ccc1NC(=O)CCN1CCOCC1 (centres undefined)	1.4	-1.2	-2.6	-6.0	68.1*	5.3
O=C(Nc1cnn(C23CC4CC(CC(C4)C2)C3)c1)c1cc(-c2ccccc2)on1	-1.2	10.1	-1.8	-2.6	60.8*	x
O=C(CCCn1cnc([N+](=O)[O-])n1)Nc1ccc(Cl)c(Cl)c1	-1.6	3.9	0.3	-1.2	82.3*	x
Cc1cccc(S(=O)(=O)c2c(N)n(/N=C/c3ccco3)c3nc4ccccc4nc23)c1	-0.2	4.9	-0.3	-2.2	56.6*	x
COc1ccc2nc(C)cc(N/N=C/c3ccc(F)cc3)c2c1	-1.0	4.7	-1.0	-4.0	60.8*	136.3
O=C1c2[nH]nc(-c3ccccc3O)c2C(c2ccc(F)cc2)N1CC1CCCO1 (centres undefined)	-1.2	0.9	-0.2	-0.3	3.2	x
O=C(NCC1CCCN(Cc2cccc(C(F)(F)F)c2)C1)c1ccc(F)cc1 (centres undefined)	0.9	5.7	0.5	-2.4	57.0*	-5.0
CCOc1ccc(C(=O)NC(C)CCc2ccccc2)cc1 (centres undefined)	-0.3	-3.5	-0.3	-3.5	1.3	x
COc1ccc(C2=Nn3c(nnc3-c3ccccc3OC)SC2)cc1OC	-0.8	-3.1	-0.9	x	-63.6	60.3*
CC(=O)O[C@H]1C(=O)[C@@]2(C)[C@H]([C@H](OC(=O)c3ccccc3)[C@]3(O)C[C@H](OC(=O)[C@H](O)C(NC(=O)c4ccccc4)c4ccccc4)C(C)=C1C3(C)C)[C@]1(OC(C)=O)CO[C@@H]1C[C@@H]2O (some centres undefined)	-1.8	0.3	-2.8	-2.8	51.6	61.8
Cc1c(C(=O)OC(C)CCN(C)C)oc2ccccc12 (centres undefined)	-3.2	-7.3	-3.4	-2.7	57.3*	19.6
SMILES	PG9 Ab binder	Rev-erbA mod	hiPSC survival	beta cell repl	T cruzi repl	H9c2 TAG inh
O=C(CSc1nc(C2CC2)nc2ccccc12)N1c2ccccc2Sc2ccccc21	2.4	-2.2	5.5	-4.1	58.6*	x
Cn1c(C(=O)OC(C(=O)NC(C)(C)C)c2cccnc2)cc2sccc21 (centres undefined)	-1.2	-0.6	-0.9	-1.9	64.4*	3.6
Cc1cc2cc(CNC(=O)C3CCCC3)ccc2n1C	1.1	0.2	3.9	0.5	10.7	-7.2
Cc1ccn2c(NC3CCCC3)c(-c3ccccn3)nc2c1	-4.0	-0.2	-0.2	-6.4	65.3*	40.1
Cn1nc(-c2ccccc2)c(C(O)c2ccccc2C(F)(F)F)c1Cl (centres undefined)	2.2	0.7	21.6*	1.8	1.4	-14.3
CN1CCN(c2ccc(C(=O)c3ccccc3)cc2[N+](=O)[O-])CC1	-0.6	2.8	-2.4	-2.1	56.2*	-1.9
COCCn1c(SCC(=O)Nc2cccc(OC)c2)nc2c(oc3ccccc32)c1=O	-0.3	-4.9	0.4	2.6	12.4	1.9
Cc1cccc(NC(=O)c2nc[nH]c2C(=O)NCCCCNC(=O)c2[nH]cnc2C(=O)Nc2cccc(C)c2)c1	-1.2	8.0	2.7	-5.9	x	77.6*
Cc1ccc(N2CCN(S(=O)(=O)c3ccc(F)c(C)c3)CC2)c(C)c1	-3.5	1.1	-1.2	-3.2	4.5	-13.2
O=C(NC(=S)NNC(=O)[C@H]1C[C@@H]1c1ccccc1)c1cccc(F)c1	0.0	-2.1	0.5	-5.7	58.3*	2.8
CCCCCCCCCCCCCCCC[N+](C)(C)CC	-2.2	5.5	-3.5	-8.2	35.5	8.8
COc1ccccc1NC(=O)CCN1CC(C)OC(C)C1 (centres undefined)	1.1	0.4	-5.6	2.5	-3.2	-9.6
Cc1ccc(-c2nn(C(C)(C)C)c3ncnc(NS(=O)(=O)c4ccc([N+](=O)[O-])cc4)c23)cc1	-2.2	-2.4	-1.4	-4.2	56.4*	40.1
Cc1ccc(-c2nc3ncccc3o2)cc1NC(=O)CC(C)C	-0.9	6.3	-0.3	0.0	0.5	x
O=C(OCC(=O)N1CCN(C(=O)c2ccco2)CC1)c1ccc(S(=O)(=O)N2CCCCC2)cc1	0.7	-5.3	-2.2	-2.1	-15.9	-6.6
O=C(CSCc1ccc(F)cc1)N1CCN(c2ccc(F)cc2)CC1	-0.9	-1.4	3.5	1.1	3.2	x
CN(C)c1cc[n+](CC(=O)c2ccc(-c3ccccc3)cc2)cc1	-1.6	6.3	-4.4	-6.1	55.8*	-7.9
CCn1c(=O)cc(SCC(=O)Nc2ccc(C)cn2)c2ccccc21	22.5*	-2.9	-1.6	-4.8	-2.2	x
Cc1cc(NS(=O)(=O)c2ccc(Nc3nc(-c4sc(NC(=O)c5ccccc5)nc4C)cs3)cc2)no1	x	x	x	-5.8	2.8	x
CC(=O)c1ccc(Nc2nc(N3CCOCC3)nc(N3CCOCC3)n2)cc1	-1.1	-3.5	-0.3	2.8	15.1	14.1
COCCN(CCOC)C(=O)c1cc2sc3ccccc3c2s1	-0.9	2.4	-1.5	0.4	16.1	x
Cc1ccc(CN(Cc2cccnc2)C(=O)CN2C(=O)COc3ccccc32)o1	x	-7.0	0.1	-1.6	55.4*	x
O=C(N/N=C/c1c(O)ccc2ccccc12)c1cccc(C(F)(F)F)c1	-0.7	16.6	3.3	0.0	56.5*	x
NC(=O)c1ccc(NC(=O)CN2CCN(c3ccc(Cl)cc3)CC2)cc1	-1.4	-3.4	-0.5	0.7	-28.3	x

Bioassay records as filed in PubChem BioAssay.
